Bioassay records as filed in PubChem BioAssay.
GRK2 aptamer HTS – compounds blocking aptamer binding on GRK2 – biochemical, human GRK2, bead flow cytometry, HTS, primary screen | Beta-adrenergic receptor kinase 1 (Homo sapiens), P25098 | FAM-aptamer displacement from GRK2 | inhibition of aptamer binding, % at 10 µM | actives 0.59% (n = 330,000) | AID 488847, 2010;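 active means inhibition of aptamer binding above 40%, roughly 3 SD of noise, on plates passing a quality check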;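 further: median bead fluorescence of bound FAM aptamer so fluorescent compounds give negative values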
B2AR ag – beta2AR agonists driving receptor internalization, primary screen, cell-based, FAP fluorogen, flow cytometry | Am2.2-beta2AR cells | response, % (concentration not given with the values) | actives 0.43% (n = 340,000);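 active means response above a set limit, near 3 SD of response in nonfluorescent compounds, cut at about 42% in these data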
NTR1 agonist – agonists of human NTR1, primary screen, imaging, U2OS cells, beta-arrestin-GFP, high content; actives 0.17% (n = 330,000); activation, % at 20 µM; Neurotensin receptor type 1 (Homo sapiens), P30989; NTR1-U2OS beta-arrestin-GFP spot imaging, agonist mode; AID 493036, 2011;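 active means activation at or above 40% of the spot to cytoplasm intensity ratio, with at least 20 cells analyzed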
Target sequence (P30989 whole entry, looked up): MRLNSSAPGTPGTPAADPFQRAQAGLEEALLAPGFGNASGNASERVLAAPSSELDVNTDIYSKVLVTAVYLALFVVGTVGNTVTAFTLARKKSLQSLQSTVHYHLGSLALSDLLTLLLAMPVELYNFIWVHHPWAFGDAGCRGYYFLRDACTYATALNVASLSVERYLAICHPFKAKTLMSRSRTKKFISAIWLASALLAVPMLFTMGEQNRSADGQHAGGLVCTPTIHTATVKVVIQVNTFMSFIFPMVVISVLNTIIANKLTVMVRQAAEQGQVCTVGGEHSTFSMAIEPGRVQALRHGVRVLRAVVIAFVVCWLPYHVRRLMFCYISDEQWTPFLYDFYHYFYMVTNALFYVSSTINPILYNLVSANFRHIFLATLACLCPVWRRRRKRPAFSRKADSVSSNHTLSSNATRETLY
Lipid droplet – inhibitors of hepatocyte lipid droplet formation, primary screen, imaging, high-throughput imaging, BODIPY stain. actives 0.4% (n = 240,000). AML12 mouse hepatocytes, oleate lipid droplets. AID 1656, 2009. inhibition, % at 6.5 µM;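 active means lipid droplet intensity inhibited by at least 50%, with more than 500 cells counted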
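Assay system: AML12 hepatocytes (mouse) / Also added: 100 µM oleic acid challenge / Times: overnight treatment with compound plus oleate / Detection: high-content imaging of BODIPY-stained droplets and DAPI nuclei / Evaluation: % inhibition of lipid droplet signal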
H9c2 TAG inh – inhibitors of triacylglycerol accumulation, primary screen, cell-based, uHTS, fluorescence, H9c2; H9c2 cells, Nile Red lipid (TAG) fluorescence; cells loaded with 200 µM oleic acid; inhibition, % at 12.5 µM; actives 0.66% (n = 230,000); AID 651582, 2012;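 active means pattern-corrected inhibition of lipid staining of at least 50% with the nuclear-stain viability signal not falling by more than 50%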
Arr AP2 block – inhibitors of beta-arrestin/AP2 binding, primary screen, biochemical, GPCR trafficking, flow cytometry; beta-arrestin 1 C-terminal peptide binding to AP2 beta2-adaptin appendage (human); FITC-arrestin peptide / GST-AP2 beads; AP2 beta2 appendage carries R879A mutation; inhibition, % at 10 µM; actives 0.31% (n = 340,000); AID 504490, 2011;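 active means inhibition above a set limit, near 3 SD of compounds lacking own fluorescence, cut at about 54% in these data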
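System: GST-AP2 R879A bound to glutathione beads, E. coli-expressed. Also added: 50 nM FITC-arrestin peptide. Schedule: compound with beads 12 min RT, then probe 1 h RT. Signal: bead flow cytometry, FITC channel. Read-out basis: percent response.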
TAG conf – triacylglycerol accumulation inhibitors, retest, confirmation, cell-based, single concentration, Nile Red fluorescence, H9c2 | shares compounds with H9c2 TAG inh | H9c2 lipid accumulation; cells loaded with 200 µM oleic acid | inhibition, % at 12.5 µM | actives 71% (n = 990) | AID 651629, 2012;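 active means mean inhibition across replicates of 40% or more; inactive means mean inhibition below 40%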
Large screens that a line does not name were inactive (follow-up assays come after a bar, where shown); ! = not confirmed by another sample. Compounds with a hit are over-represented: about 2% of the library has one in this group of screens.

CCN(CC)c1ccc(/C=N/Nc2nc(C)cc(C)n2)cc1	H9c2 TAG inh 51 | TAG conf inactive
CC#CCOCC1CNC(=O)O1 (configuration not stated)	none (no result: GRK2 aptamer HTS, B2AR ag, NTR1 agonist, Lipid droplet, Arr AP2 block)
O=C(c1cnccn1)N1CCc2c([nH]c3ccccc23)C1c1cccc(Cl)c1 (configuration not stated)	none (no result: H9c2 TAG inh)
CC(C)CN(C(=O)COC(=O)c1ccc(Br)o1)c1c(N)n(Cc2ccccc2)c(=O)[nH]c1=O	none (no result: Lipid droplet)
CC(C)CCN1C(=O)c2cccc3c(N)ccc(c23)C1=O	none (no result: Lipid droplet)
O=C(CN1C(=O)NC2(CCCC2)C1=O)OCCOc1cccc(Br)c1	none (no result: Lipid droplet)
CSc1ncccc1C(=O)NC1CCCc2c1cnn2-c1ccc(C)c(C)c1 (configuration not stated)	none
Brc1ccc(/C=N/Nc2nc3ccccc3o2)cc1	none (no result: Lipid droplet, H9c2 TAG inh)
CCCC(C(=O)Nc1ccc(S(=O)(=O)N2CCCC2)cc1)c1ccccc1 (configuration not stated)	none (no result: Lipid droplet)
CCN(C(=O)COC(=O)c1cc(-c2ccccc2)nc2c1c(C)nn2-c1ccc(C)cc1)C1CCS(=O)(=O)C1 (configuration not stated)	H9c2 TAG inh 55 | TAG conf 69
O=[N+]([O-])c1cccc(C=NNC(=S)NC23CC4CC(CC(C4)C2)C3)c1	none (no result: GRK2 aptamer HTS, NTR1 agonist, Lipid droplet)
CN(C)c1ccc(NC(=O)CSc2nc3ccccc3c(=O)n2C2CCCCC2)cc1	H9c2 TAG inh 55 (no result: Lipid droplet) | TAG conf 49
O=c1cc(N2CCN(c3ccccc3)CC2)[nH]c(=O)n1C1CCCCC1	H9c2 TAG inh 63 (no result: Lipid droplet) | TAG conf inactive
CCCC(=O)Nc1ccc2nc(SCC(=O)Nc3ccc(N4CCOCC4)c(Cl)c3)sc2c1	H9c2 TAG inh 51 (no result: Lipid droplet) | TAG conf inactive
CCCNC(=O)C(Cc1cccc(Cl)c1)NC(=O)c1ccc(C#N)cc1 (configuration not stated)	none (no result: Lipid droplet)
C=CCn1cnc2c(c1=O)c1nc3ccccc3nc1n2/N=C/c1cc(OC)c(OC)c(OC)c1	H9c2 TAG inh 79 (no result: Lipid droplet) | TAG conf inactive
O=C(/C=C/c1ccc(OCCCF)cc1)NCc1ccc(Cl)c(Cl)c1	H9c2 TAG inh 62 (no result: Lipid droplet) | TAG conf 52
Cc1cc2c(cc1C)CSC(c1ccccc1OC(=O)C(C)C)SC2	H9c2 TAG inh 52 (no result: Lipid droplet) | TAG conf inactive
COc1ccc(F)cc1S(=O)(=O)NCCCn1ccnc1	none
S=C(N/N=C/c1cccs1)NC1CC2CCC1C2 (configuration not stated)	H9c2 TAG inh 54 | TAG conf 56
CCCCSc1nnc(-c2ccc(NC(C)=O)cc2)n1C	none (no result: H9c2 TAG inh)
O=C1C(Cl)=C(NCc2ccco2)C(=O)c2ccccc21	H9c2 TAG inh 65 (no result: GRK2 aptamer HTS, NTR1 agonist, Lipid droplet) | TAG conf 46
N#Cc1ccc2sn(-c3ccccc3)c(=O)c2c1	none (no result: GRK2 aptamer HTS, B2AR ag, NTR1 agonist, Lipid droplet, Arr AP2 block)
COc1ccc(/C=C/C(=O)OCC(=O)c2c(N)n(C)c(=O)n(C)c2=O)c(OC)c1	none
COc1ccc(CCn2c(-n3nc(C)cc3C)nc3c2c(=O)[nH]c(=O)n3C)cc1	H9c2 TAG inh 54.1 (no result: Lipid droplet) | TAG conf 62.2
CC(C)c1ccc(Nc2nc(N3CCOCC3)nc(N3CCOCC3)n2)cc1	H9c2 TAG inh 74 (no result: GRK2 aptamer HTS, B2AR ag, NTR1 agonist, Lipid droplet, Arr AP2 block) | TAG conf 91
COc1ccc(-c2csc(NC(=O)CC(C)C)n2)cc1	H9c2 TAG inh 65 | TAG conf inactive
CCCCC(=O)N1CCN(c2nc3ccc(OCC)cc3s2)CC1	none (no result: H9c2 TAG inh)
COc1cc(/C=C2/NC(=O)N(Cc3ccccc3F)C2=O)ccc1O	H9c2 TAG inh 59 | TAG conf 63
COC(=O)c1cc(NC(=O)c2c(Cl)nc3sccn23)cc(C(=O)OC)c1	H9c2 TAG inh 70 (no result: Lipid droplet) | TAG conf 87
COCCOC(=O)c1[nH]c2c(c1C)C(=O)CC(c1ccccc1)C2 (configuration not stated)	H9c2 TAG inh 80.4 | TAG conf 47.1
O=C(Nc1ccc(-c2csc(Nc3ccc(Cl)cc3)n2)cc1)c1cc([N+](=O)[O-])cc(C(F)(F)F)c1	H9c2 TAG inh 51 | TAG conf 57
O=C(NCC(c1cccs1)N1CCOCC1)C1CCN(S(=O)(=O)c2cccc(C(F)(F)F)c2)CC1 (configuration not stated)	none (no result: Lipid droplet)
C#CCN(C[C@@H]1[C@@H](OC(=O)NCc2ccco2)[C@@H](OC(=O)NCc2ccco2)CN(C(=O)OC(C)C)N1C(=O)OC(C)C)S(=O)(=O)c1ccc(C)cc1	H9c2 TAG inh 55.5 (no result: GRK2 aptamer HTS, B2AR ag, NTR1 agonist, Lipid droplet, Arr AP2 block) | TAG conf 61.7
Cc1cccn2c(=O)c3cc(C(=O)NC4CCCC4)c(=N)n(C4CCCC4)c3nc12	H9c2 TAG inh 51.4 | TAG conf 44.2
COc1ccc(Cl)cc1NC(=O)CSc1nnc(COc2ccccc2)n1N	H9c2 TAG inh 54 | TAG conf inactive
CCc1ccc(-c2nc(C(N)=O)c3[nH]c(=O)n(-c4ccccc4OC)c3n2)cc1	H9c2 TAG inh 73 (no result: Lipid droplet) | TAG conf 91
Cc1c(Cl)ccc2sc(N3CCN(C(=O)C4=COCCO4)CC3)nc12	none (no result: Lipid droplet)
Cc1nc(C(=O)NC2CCOCC2)sc1C1(C)CC(c2ccccc2)=NO1 (configuration not stated)	none
CCCCSc1nc(SCC(=O)NCc2ccco2)c2c3c(sc2n1)COC(C)(CC)C3 (configuration not stated)	none (no result: Lipid droplet, H9c2 TAG inh)
O=C(O)c1cccc(-n2nnnc2SCc2ccccn2)c1	none
CCN(CC)CCn1c(SCC(=O)Nc2cccc(OC)c2)nc2c(sc3ccccc32)c1=O	H9c2 TAG inh 52 | TAG conf 54
COc1cc(C)c2sc3ccccc3c(=O)c2c1NCCN(C)C	H9c2 TAG inh 69.6 (no result: GRK2 aptamer HTS, B2AR ag, NTR1 agonist, Lipid droplet, Arr AP2 block) | TAG conf 63.8
Cc1cc(=O)n2c(nc3ccccc32)[nH]1	none (no result: H9c2 TAG inh)
O=C(NCc1nnc(SCC(=O)N2CCOCC2)o1)c1ccccc1	none (no result: GRK2 aptamer HTS, B2AR ag, NTR1 agonist, Lipid droplet, Arr AP2 block)
O=C(O)/C=C/C(=O)Nc1ccc(Oc2ccccc2)cc1	none
CN1CCN(C(=O)c2ccc(-c3cnn(C)c3)c3ccoc23)CC1	none (no result: GRK2 aptamer HTS, B2AR ag, NTR1 agonist, Lipid droplet, Arr AP2 block)
CCCC1(c2ccccc2)NC(=O)N(CC(=O)NCc2ccc(OC)cc2)C1=O (configuration not stated)	none (no result: H9c2 TAG inh)
